For one compound, AUC, IC50 and AUC/dose results are on record in ChEMBL document CHEMBL1949512, “RO4383596, an orally active KDR, FGFR, and PDGFR inhibitor: synthesis and biological evaluation” (Bioorg Med Chem, 2005).

A value given as a limit tells only on which side of the number the result lay.

Series [1] is described as follows: AUC in […] mouse at 100 mg/kg, po. The format is ADME, organism-based. The arrangement: dose 100 mg/kg, route oral. As to conditions: plasma. The procedure, abridged:
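A separate group of female mice received one 100 mg/kg oral dose. Median PK parameters were calculated for that cohort.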

For series [2], the target named is T1, Serine/threonine-protein kinase Sgk1 (Homo sapiens, UniProt O00141).
T1 sequence (O00141 whole entry): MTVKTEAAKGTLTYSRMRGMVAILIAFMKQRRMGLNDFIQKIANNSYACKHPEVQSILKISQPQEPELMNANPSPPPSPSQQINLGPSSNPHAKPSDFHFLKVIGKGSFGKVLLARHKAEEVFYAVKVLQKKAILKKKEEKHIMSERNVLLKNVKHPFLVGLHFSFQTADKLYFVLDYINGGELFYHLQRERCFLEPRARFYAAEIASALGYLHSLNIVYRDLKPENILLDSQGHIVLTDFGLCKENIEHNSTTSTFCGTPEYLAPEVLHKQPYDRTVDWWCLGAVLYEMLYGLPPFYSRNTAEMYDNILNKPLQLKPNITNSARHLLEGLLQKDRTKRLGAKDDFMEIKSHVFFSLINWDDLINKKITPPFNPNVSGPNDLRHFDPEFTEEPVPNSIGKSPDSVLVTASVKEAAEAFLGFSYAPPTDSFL
The series is described as follows: Inhibition of SGK.

Another series deals with Mus musculus. The experiment in a line: Dose normalized AUC in C57/BL6 mouse at 25 mg/kg, po bid for 5 days. In kind it is ADME, organism-based. The arrangement: dose 25 mg/kg, route oral. As to conditions: in vivo, 120 h. An outline of the steps: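 Female C57/BL6 mice were dosed orally twice daily for 5 days with a suspension in 2% Klucel LF/0.1% Tween 80 in water. Six mice per dose were split into two subgroups of three, each sampled at alternate time points. Retro-orbital blood was taken at 0, 1, 4 and 8 h post-dose into EDTA, and plasma was analysed by LC-MS/MS. Parameters come from mean concentrations; AUC0–8h by linear trapezoidal rule; Cmax and Tmax as observed.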

The compound `COc1ccc(N2Cc3cnc(Nc4ccccc4)nc3N([C@@H]3CC[C@@H](O)C3)C2=O)cc1` (racemic) yielded an AUC in series [1] of 146 µg·h/mL. The compound also displayed an IC50 in series [2] of over 125 µM. The same compound came in with an AUC/dose in the series on Mus musculus of 1199 ng·h/mL/mg/kg.
